Data taken from ChEMBL document CHEMBL4196009, “Novel vitexin-inspired scaffold against leukemia” (Eur J Med Chem, 2018).
Calls of active or inactive are those of the source. The rule behind the calls is not given here.

Legend:
SUP-B15 = test: Induction of apoptosis in human SUP-B15 cells assessed as viable cells at 5 uM after 24 hrs by Annexin V-FITC/propidium iodide staining-based flow cytometry (reference value: 82.8%); format: functional; conditions: SUP-B15, 24 h, read-out: Activity
MDA-MB-231 = test: Cell cycle arrest in human MDA-MB-231 cells assessed as accumulation at G0/G1 phase at 5 uM after 24 hrs by propidium iodide staining-based flow cytometry (reference value: 70.47%); format: functional
KOPN-8 [1] = test: Induction of apoptosis in human KOPN8 cells assessed as viable cells at 10 uM after 24 hrs by Annexin V-FITC/propidium iodide staining-based flow cytometry (reference value: 85.2%); format: functional; conditions: KOPN-8, 24 h, read-out: Activity
Procedure, shortened: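 KOPN-8 cells were treated for 24 h, with a DMSO vehicle control and a staurosporine positive control. Cells were stained with FITC-Annexin V and propidium iodide and analysed by flow cytometry. Quadrant gating separated viable, early apoptotic, late apoptotic (Q2) and necrotic populations.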

KOPN-8 [2] = test: Cell cycle arrest in human KOPN8 cells assessed as accumulation at G2/M phase at 10 uM after 24 hrs by propidium iodide staining-based flow cytometry (reference value: 9.67%); format: functional
Procedure, shortened: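 KOPN-8 cells treated 24 h alongside a DMSO vehicle and a staurosporine (2.0 µM) positive control. Apoptosis was scored by FITC Annexin V / propidium iodide flow cytometry with quadrant gating (early, late apoptotic). DNA content was measured by PI staining to give the percentage of cells in G0/G1, S and G2/M. Groups were compared by t-test; error bars are SD.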

KOPN-8 [3] = test: Downregulation of total Rb expression in human KOPN8 cells after 24 hrs by Western blot analysis; format: cell-based; conditions: kopn-8, 24 h
Procedure, shortened: (§1)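 KOPN-8 cells were treated at 10–100 µM final, with or without N-acetylcysteine co-addition, for 3 h and 24 h. Lysates were analysed by Western blot for PARP cleavage, Mcl-1, phospho-Ser2 RNAPII CTD, c-Myc, total Rb and pRb. Levels are relative to the vehicle control.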

[4] = target: T1, Retinoblastoma-associated protein (Homo sapiens) (UniProt P06400); test: Inhibition of Rb phosphorylation in human KOPN8 cells assessed as ratio of phosphorylated Rb to total Rb levels at 10 uM after 3 hrs by Western blot analysis relative to control; format: cell-based
T1 sequence (whole entry): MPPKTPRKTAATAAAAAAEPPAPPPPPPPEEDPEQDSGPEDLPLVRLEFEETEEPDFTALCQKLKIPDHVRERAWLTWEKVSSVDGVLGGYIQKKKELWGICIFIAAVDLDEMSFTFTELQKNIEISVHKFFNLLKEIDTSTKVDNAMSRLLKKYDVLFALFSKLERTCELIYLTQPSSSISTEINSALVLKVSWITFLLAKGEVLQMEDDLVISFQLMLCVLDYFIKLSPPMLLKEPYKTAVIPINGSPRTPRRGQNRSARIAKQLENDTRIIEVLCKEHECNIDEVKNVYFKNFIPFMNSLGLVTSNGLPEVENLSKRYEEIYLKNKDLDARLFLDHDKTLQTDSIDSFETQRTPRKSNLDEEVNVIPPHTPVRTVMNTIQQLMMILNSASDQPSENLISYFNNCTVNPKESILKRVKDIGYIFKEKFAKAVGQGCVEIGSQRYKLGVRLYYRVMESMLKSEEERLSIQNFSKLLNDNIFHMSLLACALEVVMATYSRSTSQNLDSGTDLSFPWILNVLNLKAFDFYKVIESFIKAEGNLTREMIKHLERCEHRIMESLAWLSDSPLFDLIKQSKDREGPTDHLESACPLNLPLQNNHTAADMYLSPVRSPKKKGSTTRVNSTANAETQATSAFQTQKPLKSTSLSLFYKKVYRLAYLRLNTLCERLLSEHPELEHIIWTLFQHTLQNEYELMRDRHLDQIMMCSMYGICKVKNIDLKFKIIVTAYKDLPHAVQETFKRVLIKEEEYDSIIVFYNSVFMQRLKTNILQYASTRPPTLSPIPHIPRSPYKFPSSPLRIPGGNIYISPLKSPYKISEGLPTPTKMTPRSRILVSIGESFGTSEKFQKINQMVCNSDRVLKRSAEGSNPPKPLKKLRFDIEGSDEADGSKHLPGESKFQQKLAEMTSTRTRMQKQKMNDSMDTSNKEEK
Procedure, shortened: (§2)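 KOPN-8 pre-B ALL cells were treated for 3 h and 24 h, with or without N-acetyl cysteine added to a parallel set of cells as an antioxidant/ROS quencher. Lysates were analysed by Western blot for phosphorylated Rb and total Rb. The same blots also probed PARP cleavage, Mcl-1, Ser-2-phosphorylated RNAPII CTD and cMyc.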

MCF7 = test: Induction of oxidative stress in human MCF7 cells transfected with mRuby-Mito-7 with fugene assessed as increase in intracellular total ROS levels at 50 uM measured after 1 hr by fluorimetric analysis; format: functional, cell-based
Procedure, shortened: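 MCF-7 cells carried an mRuby-Cox8A mitochondrial label. They were exposed to 50 of compound, alone or together with 50 of N-acetylcysteine, for 1 h. Cells were then stained with CellROX green (ex/em 485/520 nm) plus Hoechst 33342 nuclear stain. Total and mitochondrial ROS fluorescence was imaged in live cells and quantified relative to control.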

KOPN-8 [5] = test: Induction of apoptosis in human KOPN8 cells assessed as effect on Mcl-1 level at 30 uM pre-treated with NAC for 1 hr and measured after 3 hrs by Western blot analysis relative to control; format: functional
Procedure, shortened: (§3)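 KOPN-8 cells were exposed to compound for 3 h and 24 h, with or without N-acetylcysteine added to a parallel set as antioxidant. Lysates were analysed by Western blot for cleaved PARP, Mcl-1, Ser-2-phosphorylated RNAPII CTD, cMyc, total Rb and pRb. Signals were compared against controls for dose-dependent change.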

Homo sapiens [6] = species: Homo sapiens; test: Inhibition of RNA polymerase 2 C-terminal domain phosphorylation at Ser2 residue in human KOPN8 cells at 10 uM after 3 hrs by Western blot analysis relative to control; format: cell-based; procedure, shortened: as §3
Homo sapiens [7] = species: Homo sapiens; test: Inhibition of RNA polymerase 2 C-terminal domain phosphorylation at Ser2 residue in human KOPN8 cells at 30 uM after 3 hrs by Western blot analysis relative to control; format: cell-based; procedure, shortened: as §3
Homo sapiens [8] = species: Homo sapiens; test: Inhibition of RNA polymerase 2 C-terminal domain phosphorylation at Ser2 residue in human KOPN8 cells at 10 uM after 24 hrs by Western blot analysis relative to control; format: cell-based; procedure, shortened: as §3
KOPN-8 [9] = test: Effect on c-Myc expression in human KOPN8 cells at 10 uM pre-treated with NAC for 1 hr and measured after 24 hrs by Western blot analysis relative to control; format: functional
KOPN-8 [10] = test: Effect on c-Myc expression in human KOPN8 cells at 10 uM after 3 hrs by Western blot analysis relative to control; format: functional; procedure, shortened: as §1
KOPN-8 [11] = test: Effect on c-Myc expression in human KOPN8 cells at 100 uM after 3 hrs by Western blot analysis relative to control; format: functional; procedure, shortened: as §1
[12] = target: T1, Retinoblastoma-associated protein (Homo sapiens); test: Inhibition of Rb phosphorylation in human KOPN8 cells assessed as ratio of phosphorylated Rb to total Rb levels at 30 uM after 3 hrs by Western blot analysis relative to control; format: cell-based; procedure, shortened: as §2
[13] = target: T1, Retinoblastoma-associated protein (Homo sapiens); test: Inhibition of Rb phosphorylation in human KOPN8 cells assessed as ratio of phosphorylated Rb to total Rb levels at 100 uM pre-treated with NAC for 1 hr and measured after 24 hrs by Western blot analysis relative to control; format: cell-based; procedure, shortened: as §2

Activity (KOPN-8 [3]) | fold change (FC) [4] | fold change (FC) [12] | fold change (FC) [13] | SMILES | viability at 5 µM (SUP-B15) | Activity (MDA-MB-231) | viability at 10 µM (KOPN-8 [1]) | Activity (KOPN-8 [2]) | Activity (MCF7) | fold change (FC) (KOPN-8 [5]) | fold change (FC) (Homo sapiens [6]) | fold change (FC) (Homo sapiens [7]) | fold change (FC) (Homo sapiens [8]) | fold change (FC) (KOPN-8 [9]) | fold change (FC) (KOPN-8 [10]) | fold change (FC) (KOPN-8 [11])
– | – | – | – | CN(C)C(=O)c1cc2cnc(Nc3ccc(N4CCNCC4)cn3)nc2n1C1CCCC1 [RIBOCICLIB] | 35.4% | 90.85% | – | – | – | – | – | – | – | – | – | –
Dose-dependent effect | 1 | 1 | 1.2 | COc1ccc(-c2c(I)c(=O)c3c(OC)cc(OC)cc3n2S(=O)(=O)c2ccc(OC)cc2)cc1 | – | – | 8.5% | 27.12% | Active | 0.8 | 0.7 | 1 | 1.8 | 1.3 | 0.9 | 0.2
